Converted amounts (≈) assume the structure as drawn.
What was measured:
Assay type in all cases: functional
Curvularia lunata [1] = assay: Antifungal activity against Curvularia lunata assessed as zone of inhibition at 100 ug/ml after 48 hrs by disc diffusion method; conditions: read-out: DIZ
Summary of the method: (§1)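 Fungi were grown on potato dextrose agar at 25 °C for 3 days, and spore suspensions were adjusted to 10⁶ spores/ml. In the disc diffusion test, inoculated plates received 6 mm paper discs moistened with compound in DMSO at 100 or 200 per disc. Plates were incubated at 37 °C, and inhibition zone diameter was read at 48 h. Ketoconazole was the standard.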

[2] = tested on: Radical scavenging activity; assay: Antioxidant activity against DPPH free radical scavenging activity at 100 uM after 20 mins by spectrophotometric analysis at pH 7.5
Summary of the method: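 DPPH assay: compound solutions at 100 were added to DPPH at 100 in dioxane/methanol and held at ambient temperature for 20 min. Absorbance was read at 517 nm, and the test–control difference was expressed as percent DPPH radical scavenging.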

Curvularia lunata [3] = assay: Antifungal activity against Curvularia lunata assessed as zone of inhibition at 200 ug/ml after 48 hrs by disc diffusion method; conditions: read-out: DIZ; summary of the method: as §1
Klebsiella pneumoniae [4] = assay: Antibacterial activity against Klebsiella pneumoniae after 24 hrs by microdilution method
Summary of the method: (§2)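 MIC by microdilution susceptibility testing in tubes. Incubation was at 36 °C for 24 h (bacteria) or 48 h (fungi). MIC was recorded as the lowest compound concentration giving no turbidity, i.e. no visible growth. Chloramphenicol was the antibacterial reference and ketoconazole the antifungal standard.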

Escherichia coli [5] = assay: Antibacterial activity against Escherichia coli assessed as zone of inhibition at 100 ug/ml after 24 hrs by disc diffusion method; conditions: read-out: DIZ
Summary of the method: (§3)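 Agar disc diffusion on nutrient agar plates pre-inoculated separately with each bacterium. Sterile 6 mm paper discs were moistened with compound solution in DMSO at 100 or 200 per disc and placed on the plates. Plates were incubated at 37 °C, and growth-inhibition zone diameter was measured after 24 h. Chloramphenicol served as the reference drug.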

Bacillus subtilis [6] = assay: Antibacterial activity against Bacillus subtilis after 24 hrs by microdilution method; summary of the method: as §2
Klebsiella pneumoniae [7] = assay: Antibacterial activity against Klebsiella pneumoniae assessed as zone of inhibition at 100 ug/ml after 24 hrs by disc diffusion method; conditions: read-out: DIZ; summary of the method: as §3
Staphylococcus aureus [8] = assay: Antibacterial activity against Staphylococcus aureus assessed as zone of inhibition at 100 ug/ml after 24 hrs by disc diffusion method; conditions: read-out: DIZ; summary of the method: as §3
Escherichia coli [9] = assay: Antibacterial activity against Escherichia coli after 24 hrs by microdilution method; summary of the method: as §2
Staphylococcus aureus [10] = assay: Antibacterial activity against Staphylococcus aureus after 24 hrs by microdilution method; summary of the method: as §2
Fusarium solani [11] = assay: Antifungal activity against Fusarium solani assessed as zone of inhibition at 200 ug/ml after 48 hrs by disc diffusion method; conditions: read-out: DIZ; summary of the method: as §1
Fusarium solani [12] = assay: Antifungal activity against Fusarium solani after 48 hrs by microdilution method; summary of the method: as §2
Curvularia lunata [13] = assay: Antifungal activity against Curvularia lunata after 48 hrs by microdilution method; summary of the method: as §2
Aspergillus niger [14] = assay: Antifungal activity against Aspergillus niger assessed as zone of inhibition at 100 ug/ml after 48 hrs by disc diffusion method; conditions: read-out: DIZ; summary of the method: as §1
Bacillus subtilis [15] = assay: Antibacterial activity against Bacillus subtilis assessed as zone of inhibition at 200 ug/ml after 24 hrs by disc diffusion method; conditions: read-out: DIZ; summary of the method: as §3
Staphylococcus aureus [16] = assay: Antibacterial activity against Staphylococcus aureus assessed as zone of inhibition at 200 ug/ml after 24 hrs by disc diffusion method; conditions: read-out: DIZ; summary of the method: as §3
Fusarium solani [17] = assay: Antifungal activity against Fusarium solani assessed as zone of inhibition at 100 ug/ml after 48 hrs by disc diffusion method; conditions: read-out: DIZ; summary of the method: as §1
Escherichia coli [18] = assay: Antibacterial activity against Escherichia coli assessed as zone of inhibition at 200 ug/ml after 24 hrs by disc diffusion method; conditions: read-out: DIZ; summary of the method: as §3
Aspergillus niger [19] = assay: Antifungal activity against Aspergillus niger after 48 hrs by microdilution method; summary of the method: as §2
Bacillus subtilis [20] = assay: Antibacterial activity against Bacillus subtilis assessed as zone of inhibition at 100 ug/ml after 24 hrs by disc diffusion method; conditions: read-out: DIZ; summary of the method: as §3
[21] = Antioxidant activity against nitric oxide scavenging activity at 100 uM after 120 mins by spectrophotometric analysis at pH 7.4
Summary of the method: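 Nitric oxide scavenging: test compounds at 100 in dioxane/methanol were incubated at 25 °C for 120 min, with a solvent-only control. At intervals, 0.5 ml samples were mixed with an equal volume of Griess reagent (1% sulfanilamide, 0.1% N-naphthylethylenediamine dihydrochloride, 2% o-phosphoric acid). Absorbance of the azo chromophore was then measured.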

Klebsiella pneumoniae [22] = assay: Antibacterial activity against Klebsiella pneumoniae assessed as zone of inhibition at 200 ug/ml after 24 hrs by disc diffusion method; conditions: read-out: DIZ; summary of the method: as §3
Aspergillus niger [23] = assay: Antifungal activity against Aspergillus niger assessed as zone of inhibition at 200 ug/ml after 48 hrs by disc diffusion method; conditions: read-out: DIZ; summary of the method: as §1

| Structure (SMILES) | zone of inhibition at 100 µg/mL (Curvularia lunata [1]) | inhibition [2] | zone of inhibition at 200 µg/mL (Curvularia lunata [3]) | MIC (Klebsiella pneumoniae [4]) | zone of inhibition at 100 µg/mL (Escherichia coli [5]) | MIC (Bacillus subtilis [6]) | zone of inhibition at 100 µg/mL (Klebsiella pneumoniae [7]) | zone of inhibition at 100 µg/mL (Staphylococcus aureus [8]) | MIC (Escherichia coli [9]) | MIC (Staphylococcus aureus [10]) | zone of inhibition at 200 µg/mL (Fusarium solani [11]) | zone of inhibition at 100 µg/mL (Aspergillus niger [14]) | zone of inhibition at 200 µg/mL (Bacillus subtilis [15]) | zone of inhibition at 200 µg/mL (Staphylococcus aureus [16]) | zone of inhibition at 100 µg/mL (Fusarium solani [17]) | zone of inhibition at 200 µg/mL (Escherichia coli [18]) | zone of inhibition at 100 µg/mL (Bacillus subtilis [20]) | inhibition [21] | zone of inhibition at 200 µg/mL (Klebsiella pneumoniae [22]) | zone of inhibition at 200 µg/mL (Aspergillus niger [23]) | further results |
| --- | --- | --- | --- | --- | --- | --- | --- | --- | --- | --- | --- | --- | --- | --- | --- | --- | --- | --- | --- | --- | --- |
| N#CC(C#N)=C(SCc1nnc(-c2ccc(Cl)cc2)s1)SCc1nnc(-c2ccc(Cl)cc2)s1 | 32 mm | 30.2% | 34 mm | 200 µg/mL (≈ 357 µM) | 25 mm | 50 µg/mL (≈ 89.4 µM) | 23 mm | 32 mm | 200 µg/mL (≈ 357 µM) | 100 µg/mL (≈ 179 µM) | 32 mm | 26 mm | 32 mm | 35 mm | 30 mm | 26 mm | 30 mm | 29.4% | 25 mm | 29 mm | MIC (Fusarium solani [12]): 50 µg/mL (≈ 89.4 µM); MIC (Curvularia lunata [13]): 50 µg/mL (≈ 89.4 µM); MIC (Aspergillus niger [19]): 100 µg/mL (≈ 179 µM) |
| N#CC(C#N)=C(SCc1nnc(-c2ccc(Cl)cc2)o1)SCc1nnc(-c2ccc(Cl)cc2)o1 | 16 mm | 73.7% | 19 mm |  | 8 mm |  | 8 mm | 16 mm |  |  | 22 mm | 14 mm | 16 mm | 20 mm | 20 mm | 11 mm | 13 mm | 72.5% | 12 mm | 17 mm |  |
| N#CC(C#N)=C(SCc1nnc(-c2ccccc2)o1)SCc1nnc(-c2ccccc2)o1 | 15 mm | 63.5% | 17 mm |  | 8 mm |  | 9 mm | 12 mm |  |  | 21 mm | 12 mm | 16 mm | 14 mm | 18 mm | 10 mm | 12 mm | 65.4% | 12 mm | 14 mm |  |
| Cc1ccc(-c2nnc(CSC(SCc3nnc(-c4ccc(C)cc4)o3)=C(C#N)C#N)o2)cc1 | 13 mm | 52.5% | 14 mm |  |  |  |  | 10 mm |  |  | 17 mm | 10 mm | 12 mm | 13 mm | 15 mm |  | 10 mm | 54.3% | 11 mm | 11 mm |  |
| Cc1ccc(-c2nnc(CSC(SCc3nnc(-c4ccc(C)cc4)s3)=C(C#N)C#N)s2)cc1 | 25 mm | 21.6% | 26 mm |  | 17 mm |  | 18 mm | 19 mm |  |  | 25 mm | 18 mm | 24 mm | 25 mm | 23 mm | 24 mm | 19 mm | 22.3% | 22 mm | 21 mm |  |
| O=C1O[C@H]([C@@H](O)CO)C(O)=C1O |  | 95.3% |  |  |  |  |  |  |  |  |  |  |  |  |  |  |  | 94.9% |  |  |  |
| CC(=O)N1CCN(c2ccc(OCC3COC(Cn4ccnc4)(c4ccc(Cl)cc4Cl)O3)cc2)CC1 (stereo not given) [KETOCONAZOLE] | 41 mm |  | 44 mm |  |  |  |  |  |  |  | 42 mm | 36 mm |  |  | 38 mm |  |  |  |  | 39 mm | MIC (Fusarium solani [12]): 12.5 µg/mL (≈ 23.5 µM); MIC (Curvularia lunata [13]): 6.25 µg/mL (≈ 11.8 µM); MIC (Aspergillus niger [19]): 6.25 µg/mL (≈ 11.8 µM) |
| CCOC(=O)CSC(SCC(=O)OCC)=C(C#N)C#N | 12 mm | 46.3% | 15 mm |  | 7 mm |  |  | 10 mm |  |  | 15 mm | 9 mm | 14 mm | 14 mm | 13 mm | 9 mm | 12 mm | 45.8% | 8 mm | 12 mm |  |
| O=C(N[C@H](CO)[C@H](O)c1ccc([N+](=O)[O-])cc1)C(Cl)Cl [CHLORAMPHENICOL] |  |  |  | 12.5 µg/mL (≈ 38.7 µM) | 40 mm | 6.25 µg/mL (≈ 19.3 µM) | 42 mm | 35 mm | 6.25 µg/mL (≈ 19.3 µM) | 6.25 µg/mL (≈ 19.3 µM) |  |  | 41 mm | 39 mm |  | 44 mm | 38 mm |  | 45 mm |  |  |
| N#CC(C#N)=C(SCc1nnc(-c2ccccc2)s1)SCc1nnc(-c2ccccc2)s1 | 26 mm | 26.3% | 28 mm | 200 µg/mL (≈ 408 µM) | 21 mm | 100 µg/mL (≈ 204 µM) | 23 mm | 24 mm | 200 µg/mL (≈ 408 µM) | 200 µg/mL (≈ 408 µM) | 28 mm | 21 mm | 27 mm | 26 mm | 25 mm | 24 mm | 23 mm | 25.8% | 24 mm | 24 mm | MIC (Fusarium solani [12]): 100 µg/mL (≈ 204 µM); MIC (Curvularia lunata [13]): 100 µg/mL (≈ 204 µM); MIC (Aspergillus niger [19]): 100 µg/mL (≈ 204 µM) |

From ChEMBL document CHEMBL1759942, “Synthesis and biological activity of 2-(bis((1,3,4-oxadiazolyl/1,3,4-thiadiazolyl)methylthio)methylene)malononitriles” (2011)
